The chains are these.
B1: tRNA (parent)
chain: GUUCCGUUGGCGUAAUGGUAACGCGUCUCCCUCCUAAGGAGAAGACUGCGGGUUCGAGUCCCGUACGGAACG

Among the data in the RNAGym collection of RNA variant scans (doi:10.1126/science.aae0568) are yeast fitness values, retold here.

Variants at the floor of the assay were thinned out.

The variants in this data set derive from B1. Briefly: yeast fitness relative to wild type (ratio to wild type); higher = fitter; tRNA-Arg(CCU), competitive growth, 37 C, YPD. In a few lines:
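Gene amplicons from the start population and from each of six end populations were read by 100-nucleotide paired-end sequencing. Those end populations came from pooled Saccharomyces cerevisiae strains carrying tRNA-Arg(CCU) gene variants at the native locus, competed in YPD at 37°C for 24 hours. Fitness relative to wild type was worked out from changes in genotype frequencies. Genotypes needed ≥ 100 starting reads, and estimates < 0.5 were set to 0.5.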
Regarding GUACCGUUGGGGUAAUGGUAACGCGUCUCCCUCCUAAGGACAAGACUGCGGGUUCGAGUCCCGUACGGAACG [U3A C11G G41C], the yeast fitness worked out at 0.61.

As to GUACCGUUGGAGUAAUGGUAACGCGUCUCCCUUCUAAGGAGAAGACUGCGGGUUCGAGUUCCGUUCGGAACG [U3A C11A C33U C60U A65U], the yeast fitness was at most 0.5.

Take GUACUGUUGGCGUAAUGGUAACGCGUCACCCUCCUAAGGAGAAGACUGCGGGUUCGAAUCCCGUACGGAACG [U3A C5U U28A G58A]: the yeast fitness came out at 0.5.

In the case of GUACCGUUGGGGUAAUCGUAACGGGUCUCCCUCCUAAGGAGAAGAAUGCGGGUUCGAGUCCCGUACGCAACG [U3A C11G G17C C24G C46A G68C], the yeast fitness is 0.553.

Turning to GUACCGUUGGGGUAAUGGUAACGCGUCUCCCUCCUAAGGGGAAGACUGCGGGGUCGAGUCCCGUACGCAACG [U3A C11G A40G U53G G68C], the yeast fitness is 0.654.

As for GUACCGUUGGCGUAAUGGUAAGGCGUGUCCCUCCUAAGGAGAAGACUGCGGGUUCGAGGCCCGUACGGGACG [U3A C22G C27G U59G A69G], the yeast fitness was at most 0.5.

Regarding GUACCGUUGGGGUCAUGGUAACGGGUCUCCCUCCUAAGGAGAAGACUGCGGGUUCGAGUCCCGUACGGAACG [U3A C11G A14C C24G], the yeast fitness amounted to 0.653.

Regarding GUACCGUUGGCGUAAUGGUAAGGCGUCUUCCUCCUAAGGAGAAGACUGCGGGUUCGAGUCCCGUCCGGAACG [U3A C22G C29U A65C], the yeast fitness is at most 0.5.

As to GUACCGUUGGUGUAAUGGUAACGCGUCUCCCUCCUAAGGAGAAGACUGCGGGUUCGAGUCCCGUACGGUACG [U3A C11U A69U], the yeast fitness was determined as 0.627.

Consider GUACCGUUGGGGUAAUCGUAACGGGUCUCCCUCCUAAGGAGAAGAAUGCGGGUUCGAGUCCCGUACGGAACG [U3A C11G G17C C24G C46A], for which the yeast fitness is at most 0.5.

Take GUACCGUUGGGGUAAUGGUAAAGCGUCUCCCUGCUAAGGAGAAGACUGCGGGUUCGAGUCCCGUACGGAACG [U3A C11G C22A C33G]: the yeast fitness is at most 0.5.

Take GUACCGUUGGCGUAAUGGUAAGGCGUCUCCCUGCUAAGGAGAAGACUGCGAGUUCGAGUCCCGUACGGAACG [U3A C22G C33G G51A]: the yeast fitness was at most 0.5.

GUACUGUUGGCGUAAUGGUAACGCGUCUCCGUCCUAAGGAGAAGACUGCGGGUUCGAGUCCGGUACGGUACG [U3A C5U C31G C62G A69U]: the yeast fitness stood at 0.554.

With GUACCGUUGGAGUAAUGGUAACGCGUCUCCCUUCUAUGCAGAAGACUGCGGGUUCGAGUCCCGUACGGAACG [U3A C11A C33U A37U G39C], the yeast fitness is at most 0.5.

As for GUACCGUUGGGGUAAUGGUAACCCGUCUCCCUCCUAAGGAGAAGACUGCGGGUUCGAGUCCCGUACGGAACG [U3A C11G G23C], the yeast fitness is 0.501.

Consider GUACCGUUGGCGUAAUGGUAAGGCGUCUUCCUCCUAAGGAGAAGACUGCGGGUUCGAGUCCCGUACGGAACG [U3A C22G C29U], for which the yeast fitness was determined as 0.55.

As to GUACCGUUGGGGUCAUGGUAACGGGUCUCCAUCCUAAGGAGAAGACUGCGGGUUCGAGUCCCGUACGGAACG [U3A C11G A14C C24G C31A], the yeast fitness is at most 0.5.

Consider GUACCGUUGGUGUAAUGGUCACGCGUCUCCCACCUAAGGAGAAGACUGCGGGUUCGAGUCCUAUACGGAACG [U3A C11U A20C U32A C62U G63A], for which the yeast fitness is at most 0.5.

Regarding GUACCGUUGGUGUAAUGGUAACGCGUCUCCCUCCUAAGGAGAAGACUGCGGGUUGGAGUGCCGUACGGAACG [U3A C11U C55G C60G], the yeast fitness was at most 0.5.

For the variant GUACUGUUGGCGUAAUGCUAACGCGUCUCCCUCCUAAGGAGAAGACUGCGGGUACAAGUCCCGUACGGAGCG [U3A C5U G18C U54A G56A A70G], the yeast fitness was at most 0.5.

Take GUACCGUUGGUGUAAUGGUAACGCGUCUACCUCCUAAGGAGGAGACUGCGGGUUCGAGUCCCGUACGGAACG [U3A C11U C29A A42G]: the yeast fitness is 0.629.

Regarding GUACCGUUGGGGUAAUCGUAACGGGUCUCCCUCCUAAGGAGAAGAAUGCGGGUUCGAGUCCCGUUCGGAACG [U3A C11G G17C C24G C46A A65U], the yeast fitness was at most 0.5.

GUACUGUUGGCGUAAUGGUAACGCGUCUCCCUCCUAAGGAGAAGACUGCGGGUUCGAGUCCAGUACGGAACG [U3A C5U C62A]: the yeast fitness was at most 0.5.

With GUACCGUUGGCGUAAUGGUAAGGCGUCUGCCUCCUAAGGAGAAGAUUGCGGGUUCGAGUCCCGUACGGAUCG [U3A C22G C29G C46U A70U], the yeast fitness is at most 0.5.

Consider GUACCGUUGGGGUCAUGGUAACGCGUCUCCCUCCUAAGGAGAAGACUGCGGGUUCGAGUCCUAUACGGAACG [U3A C11G A14C C62U G63A], for which the yeast fitness is at most 0.5.

Turning to GUACCGUUGGCGUAAUGGUAAGGUGUCUCCCUCCUAAGAAGAAGACUGCGGGUUCGAGUCCCGUACGGAACG [U3A C22G C24U G39A], the yeast fitness is at most 0.5.

Take GUACUGUUGGCGUAAUGGUAACGCGUCUCCCUCCUAAGGAGAGGACUGCGGGUUCGAGUCCCGUACGGAACG [U3A C5U A43G]: the yeast fitness was 0.607.

Take GUACCGUUGGAGUAAUGGUAACGCGUCUUCCUCCUAAGGAGAAGACUGCGGGUUCGCGUCCCGUACGGAACG [U3A C11A C29U A57C]: the yeast fitness is at most 0.5.

For the variant GUACCGUUGGCGUAAUGGUAAGGCGUCUCCCUCCUAAGGAGAAGACUACGGGUUCGAGUCCCGUACGGAACG [U3A C22G G48A], the yeast fitness came out at 0.544.

Regarding GUACCGUUGGCGUAAUGGUAAGGCGUCUCUCGCCUAAGGAGAAGACUGCGGGCUCGAGUCCCGUACGCAGCG [U3A C22G C30U U32G U53C G68C A70G], the yeast fitness is at most 0.5.

GUACUGUUGGCGUAAUGGUAAGGCGUCUCCCUCCUAAGGAGAAGACUGCGGGGUCGAGUCCCGUACGGAACG [U3A C5U C22G U53G]: the yeast fitness is at most 0.5.

As for GUACCGUUGGCGUAAUGGUAAAGCGUCUCCCUACUUAGGAGAAGACUGCGGGAACGAGUCCCGUACGGAACG [U3A C22A C33A A36U U53A U54A], the yeast fitness was at most 0.5.

Consider GUACCGUUGGUGCAAUGGUAACGCGUCUCCAUCCUAAGGAGAAGACUGCGGGUUCGAGUCCCGUACGGAACG [U3A C11U U13C C31A], for which the yeast fitness is at most 0.5.

Regarding GUACCGUUGGCGUAAUGGUAAGGCGUCUUCCUCCUAAGGAGAAGACUGCGGGUUCGAGUCCCCUAUGGAACG [U3A C22G C29U G63C C66U], the yeast fitness was at most 0.5.

For GUACCGUUGGCGUAAUGGUAAUGCGUCUCCCUCCUAAGGAGAAGACUGCGGGUUCGAGUCCCGUACGGAACG [U3A C22U], the yeast fitness was found to be 0.738.

Consider GUACCGUUGGGGUAAUGGUAACGCGUCUCCGUCCUAAGGAGAAGACUGCGGGUUCGAGUCCAGUACGGAACG [U3A C11G C31G C62A], for which the yeast fitness was at most 0.5.

GUACCGUUGGUGUAAUGGUAACGCGUCUCCCUCCUAUGGAAAAGACUGCGGCUUCGCGUCCCGUACGGAACG [U3A C11U A37U G41A G52C A57C]: the yeast fitness was at most 0.5.

For GUACCGUUGGUGUAAUGGUAACGCGUCUACCUCCUAAGGAGGAGACUGCGGGUUCGCGUCCCGUACGGAACG [U3A C11U C29A A42G A57C], the yeast fitness was at most 0.5.
